Values joined by “and” are separate entries in the source; they are usually repeats but may differ in a detail not shown here. Identical values can stand only once. Marks after values point to notes of the source that are not given here.
Key:
[1] = Pharmacokinetic analysis of N-89 in mice after single po or iv administration; assay type: in vivo, ICR mice; settings: for plasma concentration: detection limit 5 ng/ml
How it was run: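 Male ICR mice got a single dose of test compound: 75 mg/kg po in olive oil or 30 mg/kg iv in 10% ethanol/10% Cremophor EL/80% saline. Blood sampled 0.25–10 h, one sample per mouse, 5 mice per time. Plasma obtained by centrifugation 10 min, 945 g, 4°C, acetonitrile-extracted, then LC/MS/MS (detection limit 5 ng/ml). Cmax observed; AUC and MRT from the mean time course (n=5).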

P. berghei (NK65 strain) [2] = test: Peters' 4-day suppressive test by different administration routes; assay type: in vivo, Plasmodium berghei
How it was run: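 Peters' 4-day test: male ICR mice, iv inoculation of 1×10^5 P. berghei NK65-infected erythrocytes. First dose 2 h post-inoculation, then dosing on days 0–3. Routes and doses: po 0–80 mg/day in olive oil; iv 0–80 mg/day in ethanol/Cremophor EL/saline 10:10:80; sq 0–8 mg/day in the iv vehicle. Vehicle controls; 5 mice/group. Day-4 thin-film parasitemia, expressed as percent reduction; ED50/ED90 by sigmoidal dose-response fit.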

P. berghei (NK65 strain) [3] = test: Antimalarial activity following repeated oral dosing; assay type: in vivo, Plasmodium berghei; settings: for Parasitemia day 1: before treatment (treatment days 2-4); for Parasitemia day 2: start of treatment
P. falciparum = settings: cited from earlier work
[4] = test system: mouse mammary tumor FM3A cells; settings: in vitro; cited from earlier work
[5] = test system: malaria parasites in mice; settings: ointment, transdermal, cited from earlier work
P. berghei = settings: cited from earlier work
[6] = ICR, mouse, plasma, iv, 30 mg/kg
[7] = ICR, mouse, plasma, po, 75 mg/kg
[8] = po, olive oil, 4 days, parasitemia on day 4
[9] = 50 mg/kg po thrice daily days 2-4
[10] = 50 mg/kg po thrice daily for 3 days
[11] = 75 mg/kg po 3 times daily days 2-4

## C1CCCCCC2(CCCCC1)OOCCCOO2 [N-89, 1,2,6,7-tetraoxaspiro[7.11]nonadecane]
[1]; [6]
  AUC(0-inf): 13600 ng·h/mL
  AUC(0-t): 13600 ng·h/mL
  MRT: 14.4 min
  Vd: 0.53 L/kg
  clearance: 36.8 mL/min/kg
  concentration at 0.25 h: 18.3 µg/mL
  half-life: 90 min
[1]; ICR, mouse, plasma, oral, 75 mg/kg
  bioavailability: 7.01%
[1]; [7]
  AUC(0-inf): 2380 ng·h/mL
  AUC(0-t): 2370 ng·h/mL
  Cmax: 1.59 µg/mL
  MRT: 107 min
  Tmax: 45 min
  concentration at 8 h: 0.0081 µg/mL
  half-life: 58.2 min
[1]; mice, 30 mg/kg iv, at 5 h
  plasma concentration: could not be detected
[1]; mice, 75 mg/kg po, at 10 h
  plasma concentration: could not be detected
[1]; mice, single dose 75 mg/kg po (Table 1)
  Cmax: 1590 µg/mL
P. berghei (NK65 strain) [2]; Plasmodium berghei, 96 h, sq, ethanol:Cremophor EL:saline 1:1:8, 4 days
  ED50: 2.5 ± 1.1 mg/kg
P. berghei (NK65 strain) [2]; Plasmodium berghei, iv, 96 h, iv, ethanol:Cremophor EL:saline 1:1:8, 4 days
  ED50: 14.5 ± 1.9 mg/kg
P. berghei (NK65 strain) [2]; iv, ethanol:Cremophor EL:saline 1:1:8, 4 days
  ED90: 21.0 ± 0.8 mg/kg
P. berghei (NK65 strain) [2]; [8]
  ED50: 20.5 ± 2.0 mg/kg
  ED90: 43.5 ± 1.5 mg/kg
P. berghei (NK65 strain) [2]; sq, ethanol:Cremophor EL:saline 1:1:8, 4 days
  ED90: 3.8 ± 1.0 mg/kg
P. berghei (NK65 strain) [3]; 50 mg/kg po group
  Parasitemia day 1: 0.10±0.04%
P. berghei (NK65 strain) [3]; [9]
  Parasitemia day 3: 0.11±0.06%
  Parasitemia day 4: 0.01±0.01%
  Parasitemia day 5: 0.002±0.004^c %
  Parasitemia day 6: 0.00^b %
  parasitemia of the one mouse not yet cured on day 5: 0.01%
  Parasitemia day 2: 0.51±0.14%
P. berghei (NK65 strain) [3]; [10]
  cure effect: complete cure effect
  day on which parasites were eliminated / all mice cured, no recurrence to day 30: 6 days
P. berghei (NK65 strain) [3]; [11]
  Parasitemia day 3: 0.26±0.05%
  Parasitemia day 4: 0.01±0.01^a %
  Parasitemia day 5: 0.00^b %
  Parasitemia day 6: 0.00%
  parasitemia of the 4 mice not yet cured on day 4: below 0.015%
  Parasitemia day 2: 0.70±0.19%
P. berghei (NK65 strain) [3]; 75 mg/kg po 3 times daily for 3 days
  day on which parasites were eliminated / all mice cured, no recurrence to day 30: 5 days and 4 to 5 days
P. berghei (NK65 strain) [3]; 75 mg/kg po group
  Parasitemia day 1: 0.09±0.07%
P. falciparum
  EC50 value of P. falciparum in vitro: 6.8 ng/mL
[4]
  toxicity against P. falciparum relative to FM3A cells (selective toxicity): 350 fold
[5]; 60 mg/kg twice daily for 4 days at 0.2% parasitemia
  day from which parasites disappeared post-treatment: 7 days
[5]; 60 mg/kg twice daily for 4 days
  recurrence and dermal irritation: without parasite recurrence or dermal irritation

## C[C@H]1[C@@H](OCc2ccc(C(=O)O)cc2)O[C@@H]2O[C@@]3(C)CC[C@H]4[C@H](C)CC[C@@H]1[C@@]24OO3 [artelinic acid]
P. berghei; gel applied topically twice/day x 3 days post-infection, dose 270 mg/kg
  effect of topical gel on infected mice: prevented the death

## CO[C@H]1O[C@@H]2O[C@@]3(C)CC[C@H]4[C@H](C)CC[C@@H]([C@H]1C)[C@@]24OO3 [artemether]
P. berghei; improved formulation, same experimental conditions, dose 60 mg/kg
  effect of topical formulation on infected mice: efficient

From paper PMC10471475 (Parasites, Hosts and Diseases, 2023)
